Where two headings read alike, the source gives them in different places.
Tests used:
[1] = PBK population simulation of plasma concentrations; design: species or system human
Method in brief: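 GastroPlus population simulations reproduced the clinical designs. Lotion or non-aerosol spray, 2 mg/cm2 over 75% body surface, once at 0 h on day 1 and 4 times daily at 2-h intervals on days 2–4 (mixed multiple-dose profile). Alternatively, a 4% formulation over 90% body surface, about 22 mg/kg bw, in 3 male and 3 female subjects. Simulated-mean/observed-mean ratios for Cmax and AUC0−t; 10th–90th percentiles generated.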

human hepatocytes = experiment: Metabolic stability in primary human hepatocytes in suspension; assay type: in vitro ADME; conditions: for depletion in suspension hepatocytes: human suspension hepatocytes, compared with Naloxone
Method in brief: (§1)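 Cryopreserved human hepatocytes (5-donor pool, 0.8 × 10^6 cells/ml) in Williams E medium (25 mM HEPES, 2 mM L-glutamine) were incubated with test compound at 0.1, 1 and 10 µM, 37°C, n = 3. Sampled at 0, 15, 60, 90, 180 and 240 min; solvent ≤0.5% DMSO or 1% ACN. Heat-inactivated hepatocytes were the negative control. Parent loss was measured by LC-MS. CLint = −k·V (k, slope of log concentration vs time; V, incubation volume/cell number).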

[2] = as above; assay type: in vitro ADME; conditions: human, cryopreserved human hepatocytes in suspension (5 donor pool)
Method in brief: as §1

[3] = Blood partitioning assay for Rbp; assay type: in vitro ADME; conditions: both, human
Method in brief: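 Fresh pooled mixed-gender human whole blood (lithium heparin) and reference plasma centrifuged from the same blood were each incubated with 5 µM test compound at 37°C, n = 3. Reactions were stopped at 0 and 60 min. Rbp was derived by LC-MS/MS from test compound concentration in control plasma versus whole-blood supernatant. Chlorthalidone 5 µM served as positive control.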

[4] = human plasma, topical sunscreen, ref Matta et al., 2020, cited from earlier work
[5] = Ex vivo skin penetration study of radiolabeled OMC; assay type: in vitro ADME; conditions: human skin; for Dermal delivery (Epidermis + Dermis + Receptor fluid), 14C-OMC / Dermis, distribution of 14C-OMC / Epidermis, distribution of 14C-OMC / Receptor fluid, distribution of 14C-OMC / Skin excess, distribution of 14C-OMC / Total recovery, 14C-OMC / Total strips (1–20), distribution of 14C-OMC: mean
Method in brief: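 Dermatomed skin, 350–450 µm, in flow-through diffusion cells (1 cm2 area), unoccluded, surface at 32°C ± 1°C. Receptor fluid (5% w/w BSA, 0.9% NaCl) flowed at 1.5 ml/h and was collected hourly. Runs ended at 30 min, 1, 2, 4, 8 h (n = 5) or 24 h (n = 12). Up to 20 tape strips; epidermis heat-separated from dermis; compartments counted by scintillation. Dermal delivery = epidermis + dermis + receptor fluid.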

[6] = Skin absorption parameters; design: species or system human; conditions: Fitted; for Vehicle/water partition coefficient: vehicle/formulation specific
Method in brief: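 A skin model in GastroPlus TCAT started from in silico predicted values for the vehicle, stratum corneum, epidermis and dermis. Its diffusivities and partition coefficients were fitted to skin penetration data: receptor-fluid time course where available, plus skin wash and layer distribution. Parameters were adjusted to minimise model–data difference and then used in the human dermal model. Vehicle/water partitioning is formulation-specific.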

[7] = Scaling of in vitro CLint to in vivo CLint and CLliver; design: species or system human; conditions: scaled from the mean in vitro CLint
Method in brief: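 Mean in vitro hepatocyte CLint was scaled to in vivo CLint (l/h) using a scaling factor: million cells per gram of liver × grams of liver weight. In vivo CLint was then converted to hepatic clearance with two variations of the well-stirred liver model.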

Cross filtration = assay type: in vitro ADME; conditions: both, human, pooled human plasma
Method in brief: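 Modified cross-ultrafiltration: 10 µM test compound in pooled mixed-gender human plasma, 60 min at 37°C, n = 3, then ultrafiltered beside blank plasma. Each retentate was mixed into the partner filtrate and the regenerated samples analysed by LC-MS/MS. Warfarin 10 µM was positive control. Stability was checked at 60 min against non-incubated control. Recovery-corrected mean PPB from filtrate; Fup = 100 − PPB.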

[8] = human skin, cited from earlier work
[9] = target dose 300 µg/cm^2, ref SCCS, 2021

CCCCC(CC)COC(=O)C=Cc1ccc(OC)cc1 (centres unmarked) [OMC, octyl methoxycinnamate]
AUC0 − t Fold Difference (Simulated Mean/Observed Mean) ([1]; Day 1): 1.5
Cmax Fold Difference (Simulated Mean/Observed Mean) ([1]; Day 1): 1.5
AUC0 − t Fold Difference (Simulated Mean/Observed Mean) ([1]; Day 4): 2.7
Cmax Fold Difference (Simulated Mean/Observed Mean) ([1]; Day 4): 1.3
depletion in suspension hepatocytes (human hepatocytes): medium to fast depletion
hepatocyte CLint [2]: 43.3 µL/min/1e6 cells
hepatocyte CLint at 10 µM [2]: 43.3 µL/min/1e6 cells
blood plasma ratio at 60 min, 5 µM [3]: 0.73
Observed AUC0 − t, Geometric mean ([4]; Day 1): 21.6 ng·h/mL
Observed AUC0 − t, Range ([4]; Day 1): 2.7 to 57.7 ng·h/mL
Observed Cmax, Range ([4]; Day 1): 0.6 to 5 ng/mL
Observed AUC0 − t, Geometric mean ([4]; Day 4): 103.4 ng·h/mL
Observed AUC0 − t, Range ([4]; Day 4): 45.1 to 213.5 ng·h/mL
Observed Cmax, Range ([4]; Day 4): 2.6 to 30.6 ng/mL
dermal delivered fraction of the applied dose ([5]; all the conditions (30 min to 24 h), target dose 200 µg/cm^2): less than 0.5%
Dermal delivery (Epidermis + Dermis + Receptor fluid), 14C-OMC ([5]; terminated at 30 min): 0.10%
Dermis, distribution of 14C-OMC ([5]; terminated at 30 min): 0.004%
Epidermis, distribution of 14C-OMC ([5]; terminated at 30 min): 0.07%
Receptor fluid, distribution of 14C-OMC ([5]; terminated at 30 min): 0.02%
Skin excess, distribution of 14C-OMC ([5]; terminated at 30 min): 91.04%
Total recovery, 14C-OMC ([5]; terminated at 30 min): 91.65%
Total strips (1–20), distribution of 14C-OMC ([5]; terminated at 30 min): 0.51%
Dermal delivery (Epidermis + Dermis + Receptor fluid), 14C-OMC ([5]; terminated at 1 h): 0.06%
Dermis, distribution of 14C-OMC ([5]; terminated at 1 h): 0.01%
Epidermis, distribution of 14C-OMC ([5]; terminated at 1 h): 0.04%
Receptor fluid, distribution of 14C-OMC ([5]; terminated at 1 h): 0.003%
Skin excess, distribution of 14C-OMC ([5]; terminated at 1 h): 112.02%
Total recovery, 14C-OMC ([5]; terminated at 1 h): 112.38%
Total strips (1–20), distribution of 14C-OMC ([5]; terminated at 1 h): 0.30%
Dermal delivery (Epidermis + Dermis + Receptor fluid), 14C-OMC ([5]; terminated at 2 h): 0.11%
Dermis, distribution of 14C-OMC ([5]; terminated at 2 h): 0.005%
Epidermis, distribution of 14C-OMC ([5]; terminated at 2 h): 0.06%
Receptor fluid, distribution of 14C-OMC ([5]; terminated at 2 h): 0.04%
Skin excess, distribution of 14C-OMC ([5]; terminated at 2 h): 89.22%
Total recovery, 14C-OMC ([5]; terminated at 2 h): 90.06%
Total strips (1–20), distribution of 14C-OMC ([5]; terminated at 2 h): 0.73%
Dermal delivery (Epidermis + Dermis + Receptor fluid), 14C-OMC ([5]; terminated at 4 h): 0.12%
Dermis, distribution of 14C-OMC ([5]; terminated at 4 h): 0.01%
Epidermis, distribution of 14C-OMC ([5]; terminated at 4 h): 0.05%
Receptor fluid, distribution of 14C-OMC ([5]; terminated at 4 h): 0.06%
Skin excess, distribution of 14C-OMC ([5]; terminated at 4 h): 100.26%
Total recovery, 14C-OMC ([5]; terminated at 4 h): 100.75%
Total strips (1–20), distribution of 14C-OMC ([5]; terminated at 4 h): 0.37%
Dermal delivery (Epidermis + Dermis + Receptor fluid), 14C-OMC ([5]; terminated at 8 h): 0.20%
Dermis, distribution of 14C-OMC ([5]; terminated at 8 h): 0.01%
Epidermis, distribution of 14C-OMC ([5]; terminated at 8 h): 0.10%
Receptor fluid, distribution of 14C-OMC ([5]; terminated at 8 h): 0.09%
Skin excess, distribution of 14C-OMC ([5]; terminated at 8 h): 113.76%
Total recovery, 14C-OMC ([5]; terminated at 8 h): 114.46%
Total strips (1–20), distribution of 14C-OMC ([5]; terminated at 8 h): 0.50%
Dermal delivery (Epidermis + Dermis + Receptor fluid), 14C-OMC ([5]; terminated at 24 h): 0.28%
Dermis, distribution of 14C-OMC ([5]; terminated at 24 h): 0.02%
Epidermis, distribution of 14C-OMC ([5]; terminated at 24 h): 0.21%
Receptor fluid, distribution of 14C-OMC ([5]; terminated at 24 h): 0.06%
Skin excess, distribution of 14C-OMC ([5]; terminated at 24 h): 100.26%
Total recovery, 14C-OMC ([5]; terminated at 24 h): 100.96%
Total strips (1–20), distribution of 14C-OMC ([5]; terminated at 24 h): 0.41%
Dermis diffusivity [6]: 1.0E−07 cm^2/s
Dermis/water partition coefficient [6]: 7.0E−01
Epidermis diffusivity [6]: 3.0E−08 cm^2/s
Epidermis/water partition coefficient [6]: 2.0E+01
Stratum corneum diffusivity [6]: 2.0E−10 cm^2/s
Stratum corneum/water partition coefficient [6]: 4.5E+02
Vehicle diffusivity [6]: 7.0E−12 cm^2/s
Vehicle/water partition coefficient [6]: 1.5E+05
In vivo CLint scaled [7]: 312.0 l/h/kg liver
fraction unbound at 60 min, 10 µM (Cross filtration): 0.0004

C=CCN1CC[C@]23c4c5ccc(O)c4O[C@H]2C(=O)CC[C@@]3(O)[C@H]1C5 [Naloxone, reference compound]
remaining after 240 min (human hepatocytes; positive control, human hepatocytes in suspension, 240 min): 4.8 ± 1.9%
hepatocyte CLint [2]: 16.4 ± 1.6 µL/min/1e6 cells

CCCCC(CC)COC(=O)C(C#N)=C(c1ccccc1)c1ccccc1 (centres unmarked) [Octocrylene, octocrylene]
AUC0 − t Fold Difference (Simulated Mean/Observed Mean) ([1]; Day 1): 1.4
Cmax Fold Difference (Simulated Mean/Observed Mean) ([1]; Day 1): 1.2
AUC0 − t Fold Difference (Simulated Mean/Observed Mean) ([1]; Day 4): 1.4
Cmax Fold Difference (Simulated Mean/Observed Mean) ([1]; Day 4): 0.6
depletion in suspension hepatocytes (human hepatocytes): medium to fast depletion
hepatocyte CLint [2]: 16.9 µL/min/1e6 cells
hepatocyte CLint at 0.1 µM [2]: 27.8 µL/min/1e6 cells
hepatocyte CLint at 1 µM [2]: 15.2 µL/min/1e6 cells
hepatocyte CLint at 10 µM [2]: 7.6 µL/min/1e6 cells
blood plasma ratio at 60 min, 5 µM [3]: 0.73
Observed AUC0 − t, Geometric mean ([4]; Day 1): 20.0 ng·h/mL
Observed AUC0 − t, Range ([4]; Day 1): 6.4 to 38.1 ng·h/mL
Observed Cmax, Range ([4]; Day 1): 0.5 to 3.6 ng/mL
Observed AUC0 − t, Geometric mean ([4]; Day 4): 94.7 ng·h/mL
Observed AUC0 − t, Range ([4]; Day 4): 41.4 to 210.0 ng·h/mL
Observed Cmax, Range ([4]; Day 4): 2.6 to 38.7 ng/mL
Dermal delivery (Epidermis + dermis + receptor fluid), 14C-octocrylene ([8]; 24 h, mean, ref SCCS (2021)): 0.15%
Dermis, distribution of 14C-octocrylene ([8]; 24 h, mean, ref SCCS (2021)): 0.012%
Epidermis, distribution of 14C-octocrylene ([8]; 24 h, mean, ref SCCS (2021)): 0.14%
Receptor fluid, distribution of 14C-octocrylene ([8]; 24 h, mean, ref SCCS (2021)): 0.0001%
Skin excess, distribution of 14C-octocrylene ([8]; 24 h, mean, ref SCCS (2021)): 97.96%
Total recovery, 14C-octocrylene ([8]; 24 h, mean, ref SCCS (2021)): 98.8%
Total strips (1–20), distribution of 14C-octocrylene ([8]; 24 h, mean, ref SCCS (2021)): 0.69%
absorbed dose into receptor fluid [8, 9]: negligible
dermal delivered fraction of the applied dose [8, 9]: less than 0.4%
Dermis diffusivity [6]: 6.0E−08 cm^2/s
Dermis/water partition coefficient [6]: 7.0E−01
Epidermis diffusivity [6]: 2.0E−08 cm^2/s
Epidermis/water partition coefficient [6]: 6.0E+02
Stratum corneum diffusivity [6]: 2.0E−11 cm^2/s
Stratum corneum/water partition coefficient [6]: 2.0E+03
Vehicle diffusivity [6]: 6.2E−09 cm^2/s
Vehicle/water partition coefficient [6]: 4.0E+05
In vivo CLint scaled [7]: 121.7 l/h/kg liver
fraction unbound at 60 min, 10 µM (Cross filtration): 0.0014

Source: article PMC10613959 (Toxicological Sciences, 2023)
